The results in this text go back to ChEMBL document CHEMBL3351720, “Design, synthesis and evaluation of benzoisothiazolones as selective inhibitors of PHOSPHO1” (Bioorg Med Chem Lett, 2014).

A value given as a limit tells only on which side of the number the result lay.

As usually defined, the kinetic solubility is solubility judged after dilution from a stock solution rather than from solid. In general, IC50 refers to the concentration that gives 50% inhibition.

A short description of series [1]: Plasma protein binding in human at 10 uM by LC-MS analysis. Format: ADME, cell-free. As to conditions: read-out: PPB (converted). The procedure, abridged:
(§1)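 Read-out was % of compound bound in human or mouse plasma, each tested at 1 µM and 10 µM.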

Series [2] in a line: Permeability of the compound at donor pH 5.0 and acceptor pH 7.4 by PAMPA. Format: ADME. An outline of the steps: (§2)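 PAMPA with the acceptor compartment at pH 7.4 and the donor at pH 5.0, 6.2 or 7.4. Permeability reported as ×10^-6 cm/s. Part of an in vitro ADME panel.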
For orientation: PAMPA measures passive passage across an artificial lipid membrane.

Series [3] can be described thus: Aqueous solubility of the compound in pH 5 pION buffer by UV kinetic solubility method. Format: physicochemical. An outline of the steps:
(§3)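 Kinetic solubility in pION's buffer at pH 5.0, 6.2 or 7.4, reported in µg/ml. Part of an in vitro ADME panel.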

A short description of series [4]: Metabolic stability in human plasma assessed as compound remaining at 1 x pH7.4 PBS measured at 3 hrs by LC-MS/MS analysis. Format: ADME, cell-free. The note with it: pH 7.4, read-out: Stability. The procedure, abridged:
(§4)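 Stability of each analogue was reported as % of compound remaining. For liver microsomes this was after 1 hr, with runs with and without NADPH. For plasma this was after 3 hrs in plasma mixed 1:1 with 1× PBS, pH 7.4. Both human and mouse matrices were used.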

A short description of series [5]: Metabolic stability in mouse plasma assessed as compound remaining at 1 x pH7.4 PBS measured at 3 hrs by LC-MS/MS analysis. Format: ADME, cell-free. As to conditions: pH 7.4, read-out: Stability. The procedure, abridged: as §4
Series [6] in a line: Metabolic stability in human liver microsomes measured at 1 uM after 1 hr at pH 7.4 by LC-MS/MS analysis. Format: ADME. The note with it: read-out: Stability. An outline of the steps: as §4
On the technique in general: Liver microsomes are vesicles of endoplasmic reticulum, rich in cytochrome P450 enzymes.

Series [7] in a line: Metabolic stability in human plasma assessed as compound remaining at 1:1 1 x pH7.4 PBS measured at 3 hrs by LC-MS/MS analysis. Format: ADME, cell-free. The note with it: pH 7.4, read-out: Stability. An outline of the steps: as §4
Series [8] in a line: Aqueous solubility of the compound in pH 7.4 pION buffer by UV kinetic solubility method. Format: physicochemical. The procedure, abridged: as §3
A short description of series [9]: Plasma protein binding in mouse at 1 uM by LC-MS analysis. Format: ADME, cell-free. The note with it: read-out: PPB (converted). The procedure, abridged: as §1
A short description of series [10]: Plasma protein binding in mouse at 10 uM by LC-MS analysis. Format: ADME, cell-free. As to conditions: read-out: PPB (converted). The procedure, abridged: as §1
The nature of series [11]: Cytotoxicity against human Fa2N-4 cells after 24 hrs by ATP-lite 1-step assay. Format: cell-based. As to conditions: fa2n-4, 24 h, read-out: LC50 (the source's name).
The nature of series [12]: Inhibition of Streptococcus pneumoniae diphosphomevalonate decarboxylase assessed as conversion of (R)-5-diphosphomevalonate to ADP by fluorometry.
Series [13] in a line: Aqueous solubility of the compound in pH 6.2 pION buffer by UV kinetic solubility method. Format: physicochemical. An outline of the steps:
as §3

A short description of series [14]: Metabolic stability in mouse plasma assessed as compound remaining at 1:1 1 x pH7.4 PBS measured at 3 hrs by LC-MS/MS analysis. Format: ADME, cell-free. As to conditions: pH 7.4, read-out: Stability. An outline of the steps:
as §4

For series [15], the target named is T1, Alkaline phosphatase, tissue-nonspecific isozyme (Homo sapiens, UniProt P05186).
T1 sequence (P05186 whole entry): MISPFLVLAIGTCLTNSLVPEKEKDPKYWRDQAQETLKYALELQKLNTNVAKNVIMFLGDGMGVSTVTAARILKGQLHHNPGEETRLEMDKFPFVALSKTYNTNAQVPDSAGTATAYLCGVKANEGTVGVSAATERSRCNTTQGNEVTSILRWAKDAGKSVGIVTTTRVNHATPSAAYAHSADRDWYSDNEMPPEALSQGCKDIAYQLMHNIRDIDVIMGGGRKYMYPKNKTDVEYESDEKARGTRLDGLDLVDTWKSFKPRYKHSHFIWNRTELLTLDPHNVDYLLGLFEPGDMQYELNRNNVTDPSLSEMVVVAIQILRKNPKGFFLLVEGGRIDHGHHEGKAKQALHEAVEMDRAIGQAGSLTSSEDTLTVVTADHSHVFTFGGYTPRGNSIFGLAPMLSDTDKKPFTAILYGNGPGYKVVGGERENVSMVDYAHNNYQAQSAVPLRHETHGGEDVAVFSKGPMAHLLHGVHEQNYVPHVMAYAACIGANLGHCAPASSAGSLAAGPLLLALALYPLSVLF

The nature of series [16]: Plasma protein binding in human at 1 uM by LC-MS analysis. Format: ADME, cell-free. As to conditions: read-out: PPB (converted). The procedure, abridged:
as §1

Series [17] in a line: Metabolic stability in mouse liver microsomes measured at 1 uM after 1 hr at pH 7.4 by LC-MS/MS analysis. Format: ADME. The note with it: read-out: Stability. An outline of the steps:
as §4

In series [18] the target is T2, Ectonucleotide pyrophosphatase/phosphodiesterase family member 1 (Homo sapiens, UniProt P22413).
T2 sequence (P22413 whole entry): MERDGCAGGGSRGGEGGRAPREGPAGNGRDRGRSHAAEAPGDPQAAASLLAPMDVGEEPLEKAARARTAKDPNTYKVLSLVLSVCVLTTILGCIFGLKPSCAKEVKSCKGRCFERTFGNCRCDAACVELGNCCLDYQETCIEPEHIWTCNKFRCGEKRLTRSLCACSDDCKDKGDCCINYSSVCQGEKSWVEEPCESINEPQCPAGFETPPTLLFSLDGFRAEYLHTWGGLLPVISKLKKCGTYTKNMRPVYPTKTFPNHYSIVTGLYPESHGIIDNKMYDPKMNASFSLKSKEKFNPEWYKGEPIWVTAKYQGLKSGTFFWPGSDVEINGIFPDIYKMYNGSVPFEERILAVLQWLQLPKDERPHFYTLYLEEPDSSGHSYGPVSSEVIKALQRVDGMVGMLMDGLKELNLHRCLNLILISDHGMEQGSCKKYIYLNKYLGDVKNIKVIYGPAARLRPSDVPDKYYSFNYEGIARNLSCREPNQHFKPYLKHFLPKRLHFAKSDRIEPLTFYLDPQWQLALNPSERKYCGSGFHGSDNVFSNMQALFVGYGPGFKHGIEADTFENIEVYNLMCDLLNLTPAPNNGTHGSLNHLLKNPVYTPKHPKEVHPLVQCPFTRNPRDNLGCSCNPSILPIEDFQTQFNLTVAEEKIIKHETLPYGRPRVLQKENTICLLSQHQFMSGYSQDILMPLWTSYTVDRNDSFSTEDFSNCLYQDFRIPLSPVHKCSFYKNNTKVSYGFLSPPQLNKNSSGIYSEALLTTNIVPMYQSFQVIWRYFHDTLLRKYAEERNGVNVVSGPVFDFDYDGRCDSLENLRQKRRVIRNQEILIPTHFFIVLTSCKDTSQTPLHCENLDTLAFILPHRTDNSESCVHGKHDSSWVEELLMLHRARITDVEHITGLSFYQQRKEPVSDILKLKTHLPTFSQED
Description: Inhibition of NPP1 (unknown origin).

Series [19] in a line: Permeability of the compound at donor pH 6.2 and acceptor pH 7.4 by PAMPA. Format: ADME. An outline of the steps: as §2
Series [20] is described as follows: Permeability of the compound at donor pH 7.4 and acceptor pH 7.4 by PAMPA. Format: ADME. The procedure, abridged: as §2

Regarding `CN(C)C(=O)c1cccc(-n2sc3ccccc3c2=O)c1`, the fraction unbound at 10 µM in [1] is 0.558; in series [10], 0.533. Further, the results for the permeability in series [2], in series [19] and in series [20] were 94 ×10⁻⁶ cm/s, 92 ×10⁻⁶ cm/s and 97 ×10⁻⁶ cm/s, respectively. For the same compound, the solubility (kinetic) in series [3], in [8] and in series [13] was above 30 µg/mL each time. Moreover, the remaining at 3 h is 18.9% in [4], 76.2% in series [5], 60% in [7] and 56.9% in [14]. The remaining at 1 h, 1 µM in series [6] came to 45.7%; in series [17], 56.6%. Also, the fraction unbound at 1 µM in series [9] was 0.52; in [16], 0.587. For the same compound, the CC50 in [11] was above 50 µM. Besides, the values for the IC50 in [12], in series [15] and in series [18] were 24 µM, above 100 µM and above 30 µM, respectively.
